Laboratory results from ChEMBL document CHEMBL4130582, “Total Synthesis of Reniochalistatin E” (J Nat Prod, 2017).
Residues, ends and D or L forms follow the SMILES beside them. *: point of attachment. Boc = CC(C)(C)OC(=O)*

Columns and labels:
Format in all cases: functional, cell-based
[1] = Cytotoxicity against human MM1R cells after 72 hrs by Alamar Blue assay; conditions: MM.1R
Outline: (§1)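 Nonadherent cells in RPMI1640 + 10% FBS at 37 °C, 5% CO2. Compound from DMSO stock was diluted in media (31.6 nM to 200 μM) and plated in triplicate; cells (2000/well) were added afterwards. After 69 h, Alamar Blue was added for 3 h more; fluorescence read at ex 560/em 590 nm. Doxorubicin and etoposide served as positive controls. IC50 taken from ≥3 independent experiments.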

A549 = assay: Cytotoxicity against human A549 cells after 72 hrs by Alamar Blue assay; conditions: A549, 72 h
Outline: (§2)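 A549 or HeLa cells in RPMI1640 + 10% FBS at 37 °C, 5% CO2. Seeded 1500 cells/well and left to adhere 2−3 h, then given compound diluted from DMSO stock in media (31.6 nM to 200 μM), in triplicate. After 69 h, Alamar Blue was added for 3 h more; fluorescence read at ex 560/em 590 nm. Doxorubicin and etoposide served as positive controls, untreated wells as negative. IC50 taken from ≥3 independent experiments.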

HeLa = assay: Cytotoxicity against human HeLa cells after 72 hrs by Alamar Blue assay; outline: as §2
[2] = Cytotoxicity against human MiaPaCa cells after 72 hrs by Alamar Blue assay; conditions: MIA PaCa-2, 72 h
Outline: as §2, with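 “Mia PaCa-2” for “A549 or HeLa cells”, “DMEM” for “RPMI1640”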

RPMI-8226 = assay: Cytotoxicity against human RPMI8226 cells after 72 hrs by Alamar Blue assay; conditions: RPMI-8226, 72 h; outline: as §1
U-937 = assay: Cytotoxicity against human U937 cells after 72 hrs by Alamar Blue assay; conditions: U-937, 72 h; outline: as §1

| Compound | IC50 [1] | IC50 (A549) | IC50 (HeLa) | IC50 [2] | IC50 (RPMI-8226) | IC50 (U-937) |
| --- | --- | --- | --- | --- | --- | --- |
| CC[C@H](C)[C@H](NC(=O)[C@@H](NC(=O)[C@@H]1CCCN1C(=O)OC(C)(C)C)C(C)C)C(=O)N1CCC[C@H]1C(=O)N[C@H](C(=O)N1CCC[C@H]1C(=O)N[C@@H](CC(C)C)C(=O)N[C@@H](Cc1c[nH]c2ccccc12)C(=O)OC)[C@@H](C)CC (Boc-PVIPIPLW-OMe) | > 20 µM | > 20 µM | > 20 µM | 19.1 µM | > 20 µM | > 20 µM |
| CC[C@H](C)[C@H](NC(=O)OC(C)(C)C)C(=O)N1CCC[C@H]1C(=O)N[C@@H](CC(C)C)C(=O)N[C@@H](Cc1c[nH]c2ccccc12)C(=O)N1CCC[C@H]1C(=O)N[C@H](C(=O)N[C@H](C(=O)N1CCC[C@H]1C(=O)OC)[C@@H](C)CC)C(C)C (Boc-IPLWPVIP-OMe) | > 20 µM | > 20 µM | > 20 µM | > 20 µM | > 20 µM | > 20 µM |
| CC[C@H](C)[C@@H]1NC(=O)[C@H](C(C)C)NC(=O)[C@@H]2CCCN2C(=O)[C@H](Cc2c[nH]c3ccccc23)NC(=O)[C@H](CC(C)C)NC(=O)[C@@H]2CCCN2C(=O)[C@H]([C@@H](C)CC)NC(=O)[C@@H]2CCCN2C1=O (cyclo(IPIPLWPV)) | > 11.2 µM | > 20 µM | 16.9 µM | > 20 µM | 4.5 µM | 12.4 µM |
| H-IPLWPVIP-OH | > 20 µM | > 20 µM | 18.4 µM | > 20 µM | 16.4 µM | > 20 µM |
| H-PVIPIPLW-OH | > 20 µM | > 20 µM | > 20 µM | > 20 µM | > 20 µM | 9.5 µM |
